The source of these data is ChEMBL document CHEMBL4819017 (Eur J Med Chem, 2021).

pEC50, pIC50: −log10 of the molar value.

For one data set, the target named is T1, Cytochrome P450 1A2 (Homo sapiens, UniProt P05177).
T1 sequence (P05177 whole entry): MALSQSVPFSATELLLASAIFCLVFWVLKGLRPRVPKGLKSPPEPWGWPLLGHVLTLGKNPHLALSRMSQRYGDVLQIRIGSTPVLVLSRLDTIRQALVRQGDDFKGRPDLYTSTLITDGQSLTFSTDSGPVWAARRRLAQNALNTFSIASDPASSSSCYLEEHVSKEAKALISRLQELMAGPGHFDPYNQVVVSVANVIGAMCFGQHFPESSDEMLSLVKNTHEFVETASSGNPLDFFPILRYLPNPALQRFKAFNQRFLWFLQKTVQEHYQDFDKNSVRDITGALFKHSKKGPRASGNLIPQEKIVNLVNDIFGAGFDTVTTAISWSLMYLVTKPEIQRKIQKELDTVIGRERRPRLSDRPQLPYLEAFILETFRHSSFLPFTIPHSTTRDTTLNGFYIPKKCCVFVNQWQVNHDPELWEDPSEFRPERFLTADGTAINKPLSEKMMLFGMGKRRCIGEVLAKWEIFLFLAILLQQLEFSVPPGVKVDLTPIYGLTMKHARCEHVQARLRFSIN
The data set is described as follows: Inhibition of CYP1A2 (unknown origin) using Luciferin-ME as substrate at 10 uM preincubated with enzyme and substrate for 5 mins followed by addition of NADPH regeneration system and measured after 60 mins by luminescence method. Type of data set: ADME. Put shortly:
(§1)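 P450-Glo luminescence assays with these substrates: Luciferin-ME (CYP1A2), Luciferin-PPXE (CYP3A4), Luciferin-H (CYP2C9), LuciferinH-EG (CYP2C19), Luciferin-ME-EG (CYP2D6). Compounds run in 1/3 serial dilutions from 10 µM in 0.5% DMSO with enzyme and substrate. After 5 min preincubation, NADPH regeneration reagent added; 60 min at 37 °C, then detection reagent for 30 min. Background subtracted.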

The next data set concerns the target Cytochrome P450 2C9 (Homo sapiens, UniProt P11712). The data set is described as follows: Inhibition of CYP2C9 (unknown origin) using Luciferin-H as substrate at 10 uM preincubated with enzyme and substrate for 5 mins followed by addition of NADPH regeneration system and measured after 60 mins by luminescence method. Type of data set: ADME. Put shortly: as §1

Data set [1] has as its target Voltage-gated inwardly rectifying potassium channel KCNH2 (Homo sapiens, UniProt Q12809). The data set is described as follows: Inhibition of human ERG by fluorescence polarization assay. The method, boiled down:
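Predictor h-ERG membrane preparations (sonicated) incubated with test compound dilutions and fluorescent tracer (working 4X tracer at 4 nM) at room temperature for ≥1 h. Read-out by fluorescence polarization, ex 530/25, em 590/35.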
(In general: Polarisation of emitted light reports the rotation of a fluorescent probe.)

For a further data set, the target named is Cytochrome P450 2D6 (Homo sapiens, UniProt P10635). The experiment in a line: Inhibition of CYP2D6 (unknown origin) using Luciferin-ME-EG as substrate at 10 uM preincubated with enzyme and substrate for 5 mins followed by addition of NADPH regeneration system and measured after 60 mins by luminescence method. Type of data set: ADME. The method, boiled down:
as §1

Data set [2] is described as follows: Metabolic stability in rat liver microsomes assessed as parent compound remaining in presence of NADPH regenerating system at 0.5 uM measured after 15 mins by LC-MS/MS analysis. The note with it: read-out: Stabilty. Type of data set: ADME, Microsome. The method, boiled down: (§2)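 Human, mouse or rat liver microsomes at 0.5 mg/ml protein with compound at 0.5 µM and NADPH-regenerating system, 37 °C with shaking. Control wells contain 0.1 M potassium phosphate instead of the regenerating system. Reaction stopped with acetonitrile/0.1% formic acid, centrifuged, supernatant analyzed by LC-MS/MS. Result is percent parent compound remaining.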

For data set [3], the target named is Phosphatidylinositol 4,5-bisphosphate 3-kinase catalytic subunit alpha isoform (Homo sapiens, UniProt P42336). The experiment in a line: Inhibition of human full length p110alpha (1 to 1068 residues) expressed in baculovirus-infected Sf21 cells by ADP-Hunter Plus assay.
Chain of Phosphatidylinositol 4,5-bisphosphate 3-kinase catalytic subunit alpha isoform (P42336 whole entry, the tested form may be a part, canonical isoform): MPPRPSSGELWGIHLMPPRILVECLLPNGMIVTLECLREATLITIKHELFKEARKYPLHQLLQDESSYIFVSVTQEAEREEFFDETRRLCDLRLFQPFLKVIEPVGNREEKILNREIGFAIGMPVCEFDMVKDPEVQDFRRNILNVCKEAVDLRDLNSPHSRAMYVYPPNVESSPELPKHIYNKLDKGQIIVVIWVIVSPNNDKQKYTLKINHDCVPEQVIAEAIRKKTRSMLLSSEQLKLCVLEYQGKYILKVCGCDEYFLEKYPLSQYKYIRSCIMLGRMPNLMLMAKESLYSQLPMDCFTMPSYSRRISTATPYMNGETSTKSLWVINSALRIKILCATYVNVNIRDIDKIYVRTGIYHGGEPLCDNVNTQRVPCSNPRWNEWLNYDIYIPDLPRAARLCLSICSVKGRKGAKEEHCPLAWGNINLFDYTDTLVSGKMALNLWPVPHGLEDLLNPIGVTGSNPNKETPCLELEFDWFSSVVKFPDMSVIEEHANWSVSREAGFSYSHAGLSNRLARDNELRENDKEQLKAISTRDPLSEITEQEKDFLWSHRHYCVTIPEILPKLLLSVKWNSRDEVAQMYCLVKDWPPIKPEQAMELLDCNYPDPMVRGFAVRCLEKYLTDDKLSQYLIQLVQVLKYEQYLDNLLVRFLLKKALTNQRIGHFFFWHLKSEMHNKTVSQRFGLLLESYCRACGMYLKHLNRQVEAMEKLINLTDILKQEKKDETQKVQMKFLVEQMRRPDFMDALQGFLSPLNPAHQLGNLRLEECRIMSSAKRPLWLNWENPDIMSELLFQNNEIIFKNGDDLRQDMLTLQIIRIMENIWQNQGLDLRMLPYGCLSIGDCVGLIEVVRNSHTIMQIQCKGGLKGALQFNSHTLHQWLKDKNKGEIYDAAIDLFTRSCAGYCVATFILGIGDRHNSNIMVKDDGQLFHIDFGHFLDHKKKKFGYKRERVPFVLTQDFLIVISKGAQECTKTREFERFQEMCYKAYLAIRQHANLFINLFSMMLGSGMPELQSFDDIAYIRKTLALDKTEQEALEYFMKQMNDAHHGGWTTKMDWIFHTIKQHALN
Data set [4] in a line: Metabolic stability in human liver microsomes assessed as parent compound remaining in presence of NADPH regenerating system at 0.5 uM measured after 15 mins by LC-MS/MS analysis. As to conditions: read-out: Stabilty. Type of data set: ADME, Microsome. The method, boiled down: as §2
(In general: Liver microsomes are vesicles of endoplasmic reticulum, rich in cytochrome P450 enzymes.)

Another data set has as its target Cytochrome P450 2C19 (Homo sapiens, UniProt P33261). The data set is described as follows: Inhibition of CYP2C19 (unknown origin) using LuciferinH-EG as substrate at 10 uM preincubated with enzyme and substrate for 5 mins followed by addition of NADPH regeneration system and measured after 60 mins by luminescence method. Type of data set: ADME. The method, boiled down: as §1

Data set [5] in a line: Metabolic stability in mouse liver microsomes assessed as parent compound remaining in presence of NADPH regenerating system at 0.5 uM measured after 15 mins by LC-MS/MS analysis. Type of data set: ADME, Microsome. As to conditions: read-out: Stabilty. The method, boiled down:
as §2

The next data set deals with Cytochrome P450 3A4 (Homo sapiens, UniProt P08684). The experiment in a line: Inhibition of CYP3A4 (unknown origin) using Luciferin-PPXE as substrate at 10 uM preincubated with enzyme and substrate for 5 mins followed by addition of NADPH regeneration system and measured after 60 mins by luminescence method. Type of data set: ADME. The method, boiled down: as §1
Chain of Cytochrome P450 3A4 (P08684 whole entry): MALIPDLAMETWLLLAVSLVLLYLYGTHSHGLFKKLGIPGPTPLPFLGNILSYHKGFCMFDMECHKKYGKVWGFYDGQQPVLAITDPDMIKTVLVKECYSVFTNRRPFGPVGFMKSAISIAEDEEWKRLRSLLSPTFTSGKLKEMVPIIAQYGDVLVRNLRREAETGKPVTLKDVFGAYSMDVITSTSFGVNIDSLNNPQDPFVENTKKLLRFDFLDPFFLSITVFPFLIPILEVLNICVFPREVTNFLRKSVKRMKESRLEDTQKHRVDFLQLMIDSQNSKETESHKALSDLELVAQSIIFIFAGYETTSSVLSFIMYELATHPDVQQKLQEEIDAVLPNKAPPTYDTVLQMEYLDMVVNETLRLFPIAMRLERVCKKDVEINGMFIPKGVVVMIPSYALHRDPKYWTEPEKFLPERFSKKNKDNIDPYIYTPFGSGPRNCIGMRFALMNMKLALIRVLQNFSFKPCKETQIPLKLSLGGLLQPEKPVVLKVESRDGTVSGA
Data set [6] is described as follows: Inhibition of PI3K/mTOR in human U2OS cells assessed as inhibition of AKT1 phosphorylation at Ser473 residue by C-ELISA. Type of data set: cell-based. The method, boiled down:
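U2OS osteosarcoma cells grown in 0.1% FBS and serum-stimulated. Endogenous phospho-AKT1 Ser473 quantified by cell-based ELISA with chemiluminescent substrate. Signal plotted against inhibitor concentration and fitted to a sigmoid dose-response curve.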

For data set [7], the target named is Serine/threonine-protein kinase mTOR (Homo sapiens, UniProt P42345). The experiment in a line: Inhibition of recombinant human GST tagged mTOR (1360 to 2549 residues) expressed in baculovirus expression system measured by LanthaScreen assay. The method, boiled down:
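mTOR inhibition measured by LanthaScreen assay; IC50 values average two independent experiments.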
(In TR-FRET formats the signal depends on donor and acceptor labels being close together.)

The species entered for a further data set is Homo sapiens. The experiment in a line: Selectivity ratio of IC50 for recombinant human GST tagged mTOR (1360 to 2549 residues) expressed in baculovirus expression system to IC50 for human full length p110alpha (1 to 1068 residues) expressed in baculovirus-infected Sf21 cells. Put shortly: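 mTOR activity measured by LanthaScreen assay. PI3K-α activity measured by ADP Hunter Plus (ADP accumulation, fluorescence ex 544/em 580 nm), normalized to no-compound control and fitted to a sigmoid dose-response curve. IC50s are the average of two independent experiments. Ratio is mTOR IC50 over PI3K-α IC50.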

Data set [8] can be described thus: Oral bioavailability in BALB/c mouse at 10 mg/kg measured for 8 hrs. The note with it: in vivo. Type of data set: ADME, organism-based. The method, boiled down: (§3)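 BALB/c mice dosed I.V. or P.O. at the stated dose; plasma levels followed for 8 h. Parameters from noncompartmental analysis: AUC (h.ng/ml), T1/2 (h), Cl (L/h/Kg), Vd (L/Kg), Cmax (ng/ml), Tmax (h).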

A short description of data set [9]: AUC(infinity) in BALB/c mouse at 10 mg/kg, po measured for 8 hrs. Type of data set: ADME, organism-based. Further details: route oral, time 8 hrs, dose 10 mg/kg. The note with it: in vivo. The method, boiled down:
as §3

The nature of data set [10]: Clearance in BALB/c mouse at 5 mg/kg, iv measured for 8 hrs. Type of data set: ADME, organism-based. The note with it: in vivo. Put shortly:
as §3

A short description of data set [11]: Tmax in BALB/c mouse at 10 mg/kg, po measured for 8 hrs. Type of data set: ADME, organism-based. The note with it: in vivo. Put shortly:
(§4)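 Dosing in BALB-C mice intravenously or orally, with plasma sampled over 8 h. Parameters (AUC, T1/2, Cl, Vd, Cmax, Tmax) come from a noncompartmental model. Units: AUC h.ng/ml, Vd L/Kg, Cmax ng/ml, Tmax h.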

The nature of data set [12]: Plasma concentration in BALB/c mouse at 10 mg/kg, po measured for 8 hrs. Type of data set: ADME, organism-based. Put shortly:
as §4

Data set [13] is described as follows: Half life in BALB/c mouse at 5 mg/kg, iv measured for 8 hrs. The note with it: in vivo. Type of data set: ADME, organism-based. Put shortly:
as §3

The nature of data set [14]: Half life in BALB/c mouse at 10 mg/kg, po measured for 8 hrs. Type of data set: ADME, organism-based. The note with it: in vivo. The method, boiled down: as §3
Data set [15] can be described thus: AUC (infinity) in BALB/c mouse at 5 mg/kg, iv measured for 8 hrs. The note with it: in vivo. Type of data set: ADME, organism-based. Further details: route intravenous, dose 5 mg/kg, time 8 hrs. Put shortly:
as §3

The nature of data set [16]: Volume of distribution in BALB/c mouse at 5 mg/kg, iv measured for 8 hrs. As to conditions: in vivo. Type of data set: ADME, organism-based. The method, boiled down:
as §4

The nature of data set [17]: Cmax in BALB/c mouse at 10 mg/kg, po measured for 8 hrs. Type of data set: ADME, organism-based. Further details: route oral, dose 10 mg/kg, time 8 hrs. As to conditions: in vivo. Put shortly: as §3

Chain of Voltage-gated inwardly rectifying potassium channel KCNH2 (Q12809 whole entry): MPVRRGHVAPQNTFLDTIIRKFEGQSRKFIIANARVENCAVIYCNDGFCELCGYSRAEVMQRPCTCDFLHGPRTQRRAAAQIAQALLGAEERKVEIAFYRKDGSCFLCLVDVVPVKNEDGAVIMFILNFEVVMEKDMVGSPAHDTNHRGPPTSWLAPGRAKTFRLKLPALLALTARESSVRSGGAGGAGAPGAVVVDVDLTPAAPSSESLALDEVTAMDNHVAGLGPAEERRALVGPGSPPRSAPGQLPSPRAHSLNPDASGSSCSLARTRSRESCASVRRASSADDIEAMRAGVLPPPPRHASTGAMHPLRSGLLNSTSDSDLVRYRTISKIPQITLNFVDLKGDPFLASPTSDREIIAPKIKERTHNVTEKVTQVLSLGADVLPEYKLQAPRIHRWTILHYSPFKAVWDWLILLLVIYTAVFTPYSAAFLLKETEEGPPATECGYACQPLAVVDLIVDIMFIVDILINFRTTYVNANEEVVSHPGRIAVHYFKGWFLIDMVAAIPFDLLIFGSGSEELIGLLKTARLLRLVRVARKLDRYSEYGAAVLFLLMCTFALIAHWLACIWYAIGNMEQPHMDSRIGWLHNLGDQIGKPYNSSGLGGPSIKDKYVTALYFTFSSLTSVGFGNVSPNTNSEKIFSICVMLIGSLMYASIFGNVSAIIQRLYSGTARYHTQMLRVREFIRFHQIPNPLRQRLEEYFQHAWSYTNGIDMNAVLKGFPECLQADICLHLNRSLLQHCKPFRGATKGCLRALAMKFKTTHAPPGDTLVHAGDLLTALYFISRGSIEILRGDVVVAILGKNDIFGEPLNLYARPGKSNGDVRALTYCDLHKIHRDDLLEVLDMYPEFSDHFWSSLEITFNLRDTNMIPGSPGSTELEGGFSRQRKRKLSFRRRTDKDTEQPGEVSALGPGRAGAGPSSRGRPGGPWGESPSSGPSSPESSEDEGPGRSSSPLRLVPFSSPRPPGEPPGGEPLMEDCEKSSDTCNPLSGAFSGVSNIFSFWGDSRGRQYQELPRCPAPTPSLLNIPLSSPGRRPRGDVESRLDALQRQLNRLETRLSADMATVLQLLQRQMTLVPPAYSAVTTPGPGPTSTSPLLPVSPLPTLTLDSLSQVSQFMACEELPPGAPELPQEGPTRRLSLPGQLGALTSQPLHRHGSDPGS
Chain of Cytochrome P450 2D6 (P10635 whole entry): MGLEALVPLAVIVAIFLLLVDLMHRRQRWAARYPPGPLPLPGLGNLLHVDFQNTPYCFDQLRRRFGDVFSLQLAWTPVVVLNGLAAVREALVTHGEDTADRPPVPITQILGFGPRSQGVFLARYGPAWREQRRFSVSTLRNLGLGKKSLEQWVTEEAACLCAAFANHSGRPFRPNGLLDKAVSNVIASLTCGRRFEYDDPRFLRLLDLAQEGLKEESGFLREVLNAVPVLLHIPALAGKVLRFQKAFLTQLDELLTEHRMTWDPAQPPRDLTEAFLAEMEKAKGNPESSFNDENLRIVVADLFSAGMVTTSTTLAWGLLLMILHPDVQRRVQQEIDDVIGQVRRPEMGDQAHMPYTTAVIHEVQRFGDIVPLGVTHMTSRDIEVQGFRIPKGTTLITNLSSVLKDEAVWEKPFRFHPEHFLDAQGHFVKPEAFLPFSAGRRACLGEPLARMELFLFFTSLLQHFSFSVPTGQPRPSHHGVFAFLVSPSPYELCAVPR
Chain of Cytochrome P450 2C19 (P33261 whole entry): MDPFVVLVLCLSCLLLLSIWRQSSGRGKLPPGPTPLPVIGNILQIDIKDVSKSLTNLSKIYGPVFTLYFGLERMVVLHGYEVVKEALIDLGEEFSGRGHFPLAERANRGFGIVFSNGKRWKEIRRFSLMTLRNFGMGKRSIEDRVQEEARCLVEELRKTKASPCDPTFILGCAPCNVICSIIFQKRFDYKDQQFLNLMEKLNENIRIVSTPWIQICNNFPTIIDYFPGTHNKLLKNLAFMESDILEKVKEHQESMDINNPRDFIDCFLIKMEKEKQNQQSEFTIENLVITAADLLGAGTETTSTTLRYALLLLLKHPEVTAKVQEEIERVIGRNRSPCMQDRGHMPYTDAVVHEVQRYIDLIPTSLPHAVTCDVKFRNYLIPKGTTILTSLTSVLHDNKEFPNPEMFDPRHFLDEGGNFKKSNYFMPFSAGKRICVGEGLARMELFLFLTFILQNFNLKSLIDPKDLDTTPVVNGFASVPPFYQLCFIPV
Chain of Cytochrome P450 2C9 (P11712 whole entry): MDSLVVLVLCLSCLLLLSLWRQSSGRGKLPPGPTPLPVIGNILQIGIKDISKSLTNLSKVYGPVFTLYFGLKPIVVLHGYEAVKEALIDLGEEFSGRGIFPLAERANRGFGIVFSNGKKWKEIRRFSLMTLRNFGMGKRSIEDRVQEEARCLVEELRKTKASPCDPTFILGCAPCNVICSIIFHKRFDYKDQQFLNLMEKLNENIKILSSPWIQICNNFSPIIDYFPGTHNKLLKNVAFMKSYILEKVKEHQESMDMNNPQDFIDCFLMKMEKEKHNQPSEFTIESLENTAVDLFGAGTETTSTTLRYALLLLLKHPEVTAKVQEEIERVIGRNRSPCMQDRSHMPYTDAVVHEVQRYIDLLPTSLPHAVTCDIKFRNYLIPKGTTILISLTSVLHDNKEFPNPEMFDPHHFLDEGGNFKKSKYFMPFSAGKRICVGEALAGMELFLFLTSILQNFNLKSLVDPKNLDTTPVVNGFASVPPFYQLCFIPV

Turning to `COc1ncc2cc1NS(=O)(=O)c1cccc(c1)C(=O)NCc1cccc(c1)-c1ncnc3ccc-2cc13`, the pIC50 (as a rule, the IC50 on a negative log10 scale, so that one unit is a factor of ten) on Cytochrome P450 1A2 is less than 4.52; against Cytochrome P450 2C9 it was less than 4.52; in [1], less than 4.52; at Cytochrome P450 2D6, less than 4.52; in data set [3], 8.60; against Cytochrome P450 2C19, less than 4.52. This compound also showed a pIC50 at Cytochrome P450 3A4 of less than 4.52. In addition, the results for the remaining at 0.25 h, 0.5 µM in [2], in data set [4] and in data set [5] were 91%, 97% and 74%, respectively. For the same compound, the pEC50 (as a rule, −log10 of the EC50, conventionally taken in molar units) in [6] was 7.32.

Consider `COc1ncc2cc1NS(=O)(=O)c1cccc(c1)C(=O)NCc1cccc(c1F)-c1ccnc3ccc-2cc13`, for which the negative-log IC50 (pIC50) in data set [7] was 6.65.

For `COc1ncc2cc1NS(=O)(=O)c1cccc(c1)C(=O)NCc1cncc(c1)Cc1cnc3sc-2nn13`, the negative logarithm of the IC50 (pIC50) is less than 4.52 in data set [1], 6.44 in data set [7] and 8.05 in [3]. In the data set listed under Homo sapiens, the Ratio IC50 came to 40.4.

As for `COc1ncc2cc1NS(=O)(=O)c1cccc(c1)C(=O)N1CCc3ccc(cc3C1)-c1ccnc3ccc-2cc13`, the pIC50 in data set [7] is 6.60.

Turning to `COc1ncc2cc1NS(=O)(=O)c1cccc(c1)C(=O)NCc1cccc(c1)-c1cnn3ccc-2nc13`, the pIC50 in [1] was less than 4.52; in [7], less than 5.00; in data set [3], 6.35. For the same compound, the Ratio IC50 in the data set listed under Homo sapiens is more than 22.

In the case of `COc1ncc2cc1NS(=O)(=O)c1cccc(c1)C(=O)NCC1CCN(CC1)c1ccnc3ccc-2cc13`, the pIC50 in data set [7] was 8.39.

As for `COc1ncc2cc1NS(=O)(=O)c1cc(c(F)cc1F)C(=O)NCc1cncc(c1)-c1ccnc3ccc-2nc13`, in data set [7], the pIC50 is 8.27.

On to `COc1ncc2cc1NS(=O)(=O)c1cccc(c1)C(=O)NCc1cccc(c1)-c1ccnc3ccc-2cc13`, for which the pIC50 in [7] was 7.68.

As for `COc1ncc2cc1NS(=O)(=O)c1cccc(c1)C(=O)NCCn1cc(cn1)-c1cnc3ccc-2nn13`, the pIC50 in data set [7] is 8.25.

Turning to `COc1ncc2cc1NS(=O)(=O)c1cccc(c1)C(=O)NCCn1cc(cn1)-c1ccnc3ccc-2cc13`, in data set [7], the pIC50 was 6.60.

For the compound `COc1ncc2cc1NS(=O)(=O)c1cc(c(F)cc1F)C(=O)NCc1cccc(c1)-c1ccnc3ccc-2cc13`, in data set [7], the pIC50 is 7.20.

For `COc1ncc2cc1NS(=O)(=O)c1cccc(c1)C(=O)NCc1cncc(c1)-c1ncnc3ccc-2cc13`, the pIC50 on Cytochrome P450 1A2 is less than 4.52; against Cytochrome P450 2C9 it was less than 4.52; in [1] it was less than 4.52; against Cytochrome P450 2D6, less than 4.52; in data set [7], 8.31; in [3], 8.89. For the same compound, the pIC50 on Cytochrome P450 2C19 and on Cytochrome P450 3A4 was less than 4.52 throughout. In data set [8], the bioavailability – broadly, the share of a dose that reaches the circulation, judged against a reference dose that is usually intravenous – is 47.6%. Besides, the AUC(0-inf) – broadly, the area under the concentration-time curve extrapolated to infinity – in data set [9] came to 8760 ng·h/mL; in [15], 9200 ng·h/mL. Moreover, the clearance (usually the volume of plasma or blood freed of the substance per unit of time) in [10] is 9 mL/min/kg. Besides, the Tmax (usually the time at which the peak concentration occurs) in [11] is 9.6 min. Also, the remaining at 0.25 h, 0.5 µM in data set [2] amounted to 86%; in data set [4] it was 80%; in data set [5], 76%. Moreover, in the data set listed under Homo sapiens, the Ratio IC50 was found to be 3.8. In data set [12], this compound displayed a concentration at 8 h of 424 ng/mL. Further, the half-life (in general, how long it takes for the measured level to halve) is 2.91 h in data set [13] and 5.68 h in data set [14]. In [6], the pEC50 was 7.69. The Vd (in general, a proportionality between amount in the body and measured concentration, not a real space) in data set [16] was determined as 0.59 L/kg. The concentration in data set [17] peaked (Cmax) at 1270 ng/mL.
